Data on three molecules can be found in ChEMBL document CHEMBL1765005, “Small molecule antagonists of the urokinase (uPA): urokinase receptor (uPAR) interaction with high reported potencies show only weak effects in cell-based competition assays employing the native uPAR ligand” (Bioorg Med Chem, 2011).

In general, inhibition refers to the percentage by which the read-out fell short of the control. A word on the IC50: it is the concentration needed to halve the response being measured. A higher IC50 goes with weaker potency in that assay.

The source made the active and inactive calls. No cut-off for these calls is given here. Residues, ends and D or L forms follow the SMILES beside them.

Holding throughout (assay type): cell-based
Test [1] has as its target T1, Urokinase-type plasminogen activator/surface receptor (Homo sapiens, UniProt P00749+Q03405). Briefly: Inhibition of high molecular weight fluorescent labelled urokinase-type plasminogen activator binding to uPAR in PMA-stimulated human U937 cells at 100 uM preincubated for 30 mins by flow cytometry. The following applies: U-937. Summed up: (§1)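 U-937 cells were stimulated with 100 nM PMA (final) for 7–8 h at 37 °C, then resuspended at 1 × 10⁶ cells/mL in cold PBS (1 mM CaCl₂, MgCl₂) with 0.1% BSA, pH 7.4. Cells were pre-incubated with antagonist on ice for 30 min, then given 40 nM Alexa-488-HMW-uPA. After washing, cell fluorescence was read by dual-colour flow cytometry as % of the no-compound control; mean ± SD, n = 3.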
For orientation: In flow cytometry, cells or beads pass a laser one at a time.

Test [2] deals with T1, Urokinase-type plasminogen activator/surface receptor. Briefly: Inhibition of high molecular weight fluorescent labelled urokinase-type plasminogen activator binding to uPAR in PMA-stimulated human U937 cells at 10 uM preincubated for 30 mins by flow cytometry. The following applies: U-937. Summed up: as §1
For test [3] the target is unchanged. Briefly: Inhibition of high molecular weight fluorescent labelled urokinase-type plasminogen activator binding to uPAR in PMA-stimulated human U937 cells at 10 nM preincubated for 30 mins by flow cytometry. The following applies: U-937. Summed up:
as §1

Test [4] has the same target. Nature of the test: Inhibition of high molecular weight fluorescent labelled urokinase-type plasminogen activator binding to uPAR in PMA-stimulated human U937 cells at 100 nM preincubated for 30 mins by flow cytometry. As to conditions: U-937. Summed up: as §1
The target is the same in test [5]. Briefly: Inhibition of [125I]-labelled urokinase-type plasminogen activator binding to uPAR in human DU-145 cells by radioligand competition binding assay.

Take `C#CCNCC(=O)N(CC(=O)N(CC(N)=O)CC(=O)NC(c1ccc(OC)cc1)c1ccc(OC)cc1)c1ccc2ccccc2c1`: the inhibition in test [1] is 50%; in test [2], 60%.

As to `N=C(N)NCCC[C@H](NC(=O)CNC(=O)[C@@H](N)CCC(=O)O)C(=O)CCl` (HELM PEPTIDE1{E.G.R.[ClC[*:1]]}$$$$V2.0), the inhibition amounted to 80% in test [3] and 90% in test [4].

Regarding `CC(=O)N[C@@H](Cc1c[nH]c2ccccc12)C(=O)Nc1cccc(-c2ccc(C(=O)N[C@@H](Cc3ccccc3)C(=O)O)cc2)c1`, in test [5], the IC50 came out at 0.8 nM. Also, the inhibition entry in test [1] and in test [2] was “inactive” throughout.
